Key:
[1] = target: T1, Kappa-type opioid receptor (Homo sapiens, UniProt P41145); experiment: Functional activity at human kappa opioid receptor expressed CHO cells by [35S]GTPgammaS binding assay; assay type: cell-based
Mu-type opioid receptor [2] = target: T2, Mu-type opioid receptor (Homo sapiens, UniProt P35372); experiment: Activity at human mu opioid receptor expressed in CHO cells by [35S]GTP-gamma-S binding assay; assay type: functional, cell-based
Mu-type opioid receptor [3] = target: T2, Mu-type opioid receptor; experiment: Functional activity at human mu opioid receptor expressed in CHO cells by [35S]GTP-gamma-S binding assay; assay type: cell-based
How it was run: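 Human µ receptor stably expressed in CHO cells; membranes at 7.5 µg protein/tube, incubated 60 min at 30 °C with 12 compound concentrations, 3 µM GDP and […] [35S]GTPγS in pH 7.4 Tris/MgCl2/NaCl/EGTA buffer. […] Antagonist mode used 200 nM DAMGO. At least 3 experiments in triplicate.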

Mu-type opioid receptor [4] = target: T2, Mu-type opioid receptor; experiment: biochemical; assay type: cell-based, CHO
[5] = target: Delta-type opioid receptor (Homo sapiens, UniProt P41143); experiment: Displacement of [3H]naltrindole from human delta opioid receptor expressed in CHO cells; assay type: cell-based
How it was run: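 Competition binding on membranes of CHO cells stably expressing human δ receptor, using [3H]naltrindole and 12 compound concentrations. Incubated 3 h at 25 °C in 50 mM Tris-HCl, pH 7.5.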

[6] = target: T1, Kappa-type opioid receptor; experiment: Activity at human kappa opioid receptor expressed in CHO cells by [35S]GTP-gamma-S binding assay; assay type: functional, cell-based
[7] = target: T1, Kappa-type opioid receptor; experiment: Activity at human kappa opioid receptor expressed in CHO cells by [35S]GTPgammaS binding assay at 10 uM; assay type: functional, cell-based
How it was run: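 Membranes from CHO cells stably expressing human κ receptor (15 µg protein/tube), 12 compound concentrations, 60 min at 30 °C in Tris-HCl/MgCl2/NaCl/EGTA buffer pH 7.4 with 3 µM GDP and […] [35S]GTPγS. Filtration count, expressed as % stimulation over basal, giving Emax and EC50. […] At least 3 experiments in triplicate.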

[8] = target: T1, Kappa-type opioid receptor; experiment: biochemical; assay type: cell-based, CHO
[9] = Displacement of [3H]naltrindole from human delta opioid receptor expressed in CHO cells

Chain of Delta-type opioid receptor (P41143 whole entry): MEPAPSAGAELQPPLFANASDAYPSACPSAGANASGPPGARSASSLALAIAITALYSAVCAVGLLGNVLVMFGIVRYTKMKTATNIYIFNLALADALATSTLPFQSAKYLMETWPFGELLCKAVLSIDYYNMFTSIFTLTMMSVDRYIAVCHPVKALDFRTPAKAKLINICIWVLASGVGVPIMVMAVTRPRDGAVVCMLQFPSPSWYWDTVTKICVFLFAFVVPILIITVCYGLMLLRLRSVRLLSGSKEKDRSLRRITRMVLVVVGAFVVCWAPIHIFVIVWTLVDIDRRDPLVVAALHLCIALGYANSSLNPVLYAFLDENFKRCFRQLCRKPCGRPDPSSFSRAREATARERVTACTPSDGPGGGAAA
T1 sequence (P41145 whole entry): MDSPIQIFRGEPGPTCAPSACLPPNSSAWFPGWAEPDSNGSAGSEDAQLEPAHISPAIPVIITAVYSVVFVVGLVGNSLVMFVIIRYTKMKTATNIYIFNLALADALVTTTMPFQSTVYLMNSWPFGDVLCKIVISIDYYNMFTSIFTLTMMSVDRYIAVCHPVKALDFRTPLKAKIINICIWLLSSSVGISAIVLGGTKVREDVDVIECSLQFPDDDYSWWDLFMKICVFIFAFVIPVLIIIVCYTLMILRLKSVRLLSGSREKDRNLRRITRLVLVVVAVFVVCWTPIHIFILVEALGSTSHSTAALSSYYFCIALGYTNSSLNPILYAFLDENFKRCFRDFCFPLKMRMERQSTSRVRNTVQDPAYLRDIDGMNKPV
T2 sequence (P35372 whole entry): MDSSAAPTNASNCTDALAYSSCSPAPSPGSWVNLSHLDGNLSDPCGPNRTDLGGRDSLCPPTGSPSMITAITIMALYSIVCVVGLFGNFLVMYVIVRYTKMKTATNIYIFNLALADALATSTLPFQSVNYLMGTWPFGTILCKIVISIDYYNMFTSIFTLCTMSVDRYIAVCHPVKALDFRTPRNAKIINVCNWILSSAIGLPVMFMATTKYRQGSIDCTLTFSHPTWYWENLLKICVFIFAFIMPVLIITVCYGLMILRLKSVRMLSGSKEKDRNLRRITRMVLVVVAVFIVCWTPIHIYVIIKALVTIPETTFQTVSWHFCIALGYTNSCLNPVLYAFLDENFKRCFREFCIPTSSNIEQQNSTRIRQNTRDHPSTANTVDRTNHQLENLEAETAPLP

| SMILES | Activity ([1]; filed as agonist) | Ki (Mu-type opioid receptor [4]) [nM] | Ki [5] [nM] | EC50 [6] [nM] | Emax [6] [%] | EC50 (Mu-type opioid receptor [2]) [nM] | Emax (Mu-type opioid receptor [2]) [%] | Ki [8] [nM] | also measured |
| --- | --- | --- | --- | --- | --- | --- | --- | --- | --- |
| Oc1ccc2c(c1)[C@@]13CCCC[C@H]1[C@@H](C2)N(CC1CCC1)CC3 | Agonist |  |  |  |  |  |  |  | Imax (Mu-type opioid receptor [2]): 50%; Activity (Mu-type opioid receptor [3]; filed as partial agonist): Partial agonist |
| O=C(CCCCCCCCC(=O)Oc1ccc2c(c1)[C@@]13CCCCC1[C@@H](C2)N(CC1CCC1)CC3)Nc1ccc2c(c1)[C@@]13CCCCC1[C@@H](C2)N(CC1CCC1)CC3 (some centres not stated) |  | 0.65 | 12 | 8.8 | 55 | 4.4 | 56 | 0.38 | Activity ([1]; filed as partial agonist): Partial agonist; IC50 (Mu-type opioid receptor [2]): 150 nM; Imax (Mu-type opioid receptor [2]): 61%; Imax [7]: 65 µM; Activity (Mu-type opioid receptor [3]; filed as partial agonist): Partial agonist |
| O=C(/C=C/C(=O)Oc1ccc2c(c1)[C@@]13CCCC[C@H]1[C@@H](C2)N(CC1CCC1)CC3)Oc1ccc2c(c1)[C@@]13CCCC[C@H]1[C@@H](C2)N(CC1CCC1)CC3 |  |  |  |  |  |  |  | 0.08 |  |
| O=C(CCCCCCCCC(=O)Oc1ccc2c(c1)[C@@]13CCCCC1[C@@H](C2)N(C[C@@H]1CCCO1)CC3)Oc1ccc2c(c1)[C@@]13CCCCC1[C@@H](C2)N(C[C@@H]1CCCO1)CC3 (some centres not stated) | Agonist | 0.67 | 8.3 | 8.8 | 140 | 12 | 69 | 1.2 | IC50 (Mu-type opioid receptor [2]): 360 nM; Imax (Mu-type opioid receptor [2]): 48% |
| Oc1ccc2c(c1)[C@@]13CCCC[C@H]1[C@@H](C2)N(CC1CC1)CC3 |  |  |  |  |  |  |  |  | Activity (Mu-type opioid receptor [3]; filed as partial agonist): Partial agonist |
| Oc1ccc2c(c1)[C@]13CCCCC1[C@H](C2)N(CC1CC1)CC3 (single isomer, unassigned; (+)) |  |  | 13 |  |  |  |  |  |  |
| O=C(CCCCCCCCC(=O)Nc1ccc2c(c1)[C@@]13CCCCC1[C@@H](C2)N(CC1CCC1)CC3)Nc1ccc2c(c1)[C@@]13CCCCC1[C@@H](C2)N(CC1CCC1)CC3 (some centres not stated) |  | 5.7 | 38 |  |  |  |  | 7.5 |  |
| C[C@@H](NC(=O)[C@@H](N)Cc1ccc(O)cc1)C(=O)NCC(=O)N(C)[C@@H](Cc1ccccc1)C(=O)NCCO |  |  |  |  |  |  |  |  | Activity (Mu-type opioid receptor [3]; filed as agonist): Agonist |
| C#CCN1CC[C@]23CCCCC2[C@H]1Cc1ccc(OC(=O)CCCCCCCCC(=O)Oc2ccc4c(c2)[C@@]25CCCCC2[C@@H](C4)N(CC#C)CC5)cc13 (some centres not stated) |  | 14 | 190 |  |  |  |  | 10 |  |
| O=C(CCCCCCCCC(=O)Oc1ccc2c(c1)[C@@]13CCCCC1[C@@H](C2)N(CC1CC1)CC3)Oc1ccc2c(c1)[C@@]13CCCCC1[C@@H](C2)N(CC1CCC1)CC3 (single isomer, unassigned; (-)) | Agonist | 0.34 | 4.4 | 2.5 | 110 | 2.9 | 41 | 0.23 | IC50 (Mu-type opioid receptor [2]): 96 nM; Imax (Mu-type opioid receptor [2]): 64%; Activity (Mu-type opioid receptor [3]; filed as partial agonist): Partial agonist |
| CN1CC[C@]23c4c5ccc(OC(=O)CCCCCCCCC(=O)Oc6ccc7c(c6)[C@@]68CCCCC6[C@@H](C7)N(CC6CCC6)CC8)c4O[C@H]2[C@@H](O)C=C[C@H]3[C@H]1C5 (some centres not stated) | Agonist | 0.22 | 3.9 | 2.3 | 150 | 2.5 | 110 | 0.11 | Activity (Mu-type opioid receptor [3]; filed as agonist): Agonist |
| O=C(CCC(=O)Oc1ccc2c(c1)[C@@]13CCCCC1[C@@H](C2)N(CC1CCC1)CC3)Oc1ccc2c(c1)[C@@]13CCCCC1[C@@H](C2)N(CC1CCC1)CC3 (some centres not stated) |  | 0.16 | 9.4 |  |  |  |  | 0.076 |  |
| O=C(CCC(=O)Nc1ccc2c(c1)[C@@]13CCCCC1[C@@H](C2)N(CC1CCC1)CC3)Nc1ccc2c(c1)[C@@]13CCCCC1[C@@H](C2)N(CC1CCC1)CC3 (some centres not stated) |  | 3.3 |  |  |  |  |  | 3.8 |  |
| Oc1ccc2c(c1)[C@@]13CCCCC1[C@@H](C2)N(C[C@@H]1CCCO1)CC3 (some centres not stated) |  | 0.01 |  |  |  |  |  | 0.15 | Ki [9]: 0.27 nM |
| O=C(O)CCCCCCCCC(=O)Oc1ccc2c(c1)[C@@]13CCCCC1[C@@H](C2)N(CC1CCC1)CC3 (some centres not stated) | Agonist | 0.71 | 18 | 2.8 | 75 | 3 | 110 | 0.29 | Activity (Mu-type opioid receptor [3]; filed as agonist): Agonist |
| O=C(/C=C/C(=O)Nc1ccc2c(c1)[C@@]13CCCCC1[C@@H](C2)N(CC1CCC1)CC3)Nc1ccc2c(c1)[C@@]13CCCCC1[C@@H](C2)N(CC1CCC1)CC3 (some centres not stated) |  | 13 | 160 |  |  |  |  | 7.3 |  |
| O=C(CCCCCCCCC(=O)Oc1ccc2c(c1)[C@]13CCCCC1[C@H](C2)N(CC1CCC1)CC3)Oc1ccc2c(c1)[C@@]13CCCCC1[C@@H](C2)N(CC1CCC1)CC3 (single isomer, unassigned; (+)) | Agonist | 2.2 | 23 | 7.9 | 77 |  | 28 | 1.2 | IC50 (Mu-type opioid receptor [2]): 460 nM; Imax (Mu-type opioid receptor [2]): 71% |
| Oc1ccc2c(c1)[C@]13CCCCC1[C@H](C2)N(CC1CCC1)CC3 (single isomer, unassigned; (+)) |  |  | > 10000 |  |  |  |  | 55 |  |
| O=C(CCCCCCCCC(=O)Oc1ccc2c(c1)[C@@]13CCCCC1[C@@H](C2)N(CC1CCC1)CC3)Oc1ccccc1 (some centres not stated) | Agonist | 0.44 | 11 | 3.8 | 170 | 5.1 | 93 | 0.3 | Activity (Mu-type opioid receptor [3]; filed as agonist): Agonist |
| C#CCN1CC[C@]23CCCC[C@H]2[C@H]1Cc1ccc(O)cc13 |  | 0.003 |  |  |  |  |  | 0.003 | Ki [9]: 0.62 nM |
| O=C(/C=C/C=C/C(=O)Oc1ccc2c(c1)[C@@]13CCCCC1[C@@H](C2)N(CC1CCC1)CC3)Oc1ccc2c(c1)[C@@]13CCCCC1[C@@H](C2)N(CC1CCC1)CC3 (some centres not stated) | Agonist | 2.8 | 28 | 17 | 91 | 19 | 96 | 0.62 | Activity (Mu-type opioid receptor [3]; filed as agonist): Agonist |
| Nc1ccc2c(c1)[C@@]13CCCC[C@H]1[C@@H](C2)N(CC1CCC1)CC3 |  | 3.7 |  |  |  |  |  | 1.8 |  |
| O=C(CCCCCCCCC(=O)Oc1ccc2c(c1)[C@]13CCCCC1[C@H](C2)N(CC1CCC1)CC3)Oc1ccc2c(c1)[C@]13CCCCC1[C@H](C2)N(CC1CCC1)CC3 (some centres not stated) |  | 130 | 700 |  |  |  |  | 130 |  |

— ChEMBL document CHEMBL1148605, “Synthesis and preliminary in vitro investigation of bivalent ligands containing homo- and heterodimeric pharmacophores at mu, delta, and kappa opioid receptors” (J Med Chem, 2006)
